Test results: ChEMBL document CHEMBL2390889, “Synthesis and anticancer activity of acyl thioureas bearing pyrazole moiety” (2013)

Columns and labels:
Format in all cases: functional
[1] = system: Jurkat; test: Anticancer activity against human Jurkat cells assessed as viable cells at 10^-5 M after 48 hrs by XTT assay relative to control; conditions: read-out: Activity
Outline: (§1)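 DLD-1, HepG2 and Jurkat cells were grown in low-glucose DMEM with 10% FBS, 1% L-glutamine, 100 IU/mL penicillin and streptomycin at 37 °C under 5% CO2. They were seeded at 10 × 10^4 cells/well and treated with a 10-fold dilution series from 10^-4 to 10^-8 M for 24 or 48 h. XTT was then added, absorbance read at 450 nm after 4 h, and viability expressed as % of untreated control (set to 100%).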

[2] = system: Jurkat; test: Anticancer activity against human Jurkat cells assessed as viable cells at 10^-4 M after 48 hrs by XTT assay relative to control; conditions: read-out: Activity; outline: as §1
[3] = system: HepG2; test: Anticancer activity against human HepG2 cells assessed as viable cells at 10^-4 M after 24 hrs by XTT assay relative to control; conditions: HepG2, 24 h, read-out: Activity; outline: as §1
[4] = system: DLD-1; test: Anticancer activity against human DLD1 cells assessed as viable cells at 10^-5 M after 24 hrs by XTT assay relative to control; conditions: DLD-1, 24 h, read-out: Activity; outline: as §1
[5] = system: HepG2; test: Anticancer activity against human HepG2 cells assessed as viable cells at 10^-5 M after 48 hrs by XTT assay relative to control; conditions: HepG2, 48 h, read-out: Activity; outline: as §1
[6] = system: DLD-1; test: Anticancer activity against human DLD1 cells assessed as viable cells at 10^-5 M after 48 hrs by XTT assay relative to control; conditions: DLD-1, 48 h, read-out: Activity; outline: as §1
[7] = system: DLD-1; test: Anticancer activity against human DLD1 cells assessed as viable cells at 10^-4 M after 24 hrs by XTT assay relative to control; conditions: DLD-1, 24 h, read-out: Activity; outline: as §1
[8] = system: Jurkat; test: Anticancer activity against human Jurkat cells assessed as viable cells at 10^-5 M after 24 hrs by XTT assay relative to control; conditions: read-out: Activity; outline: as §1
[9] = system: Jurkat; test: Anticancer activity against human Jurkat cells assessed as viable cells at 10^-4 M after 24 hrs by XTT assay relative to control; conditions: read-out: Activity; outline: as §1
[10] = system: HepG2; test: Anticancer activity against human HepG2 cells assessed as viable cells at 10^-5 M after 24 hrs by XTT assay relative to control; conditions: HepG2, 24 h, read-out: Activity; outline: as §1
[11] = system: DLD-1; test: Anticancer activity against human DLD1 cells assessed as viable cells at 10^-4 M after 48 hrs by XTT assay relative to control; conditions: DLD-1, 48 h, read-out: Activity; outline: as §1
[12] = system: HepG2; test: Anticancer activity against human HepG2 cells assessed as viable cells at 10^-4 M after 48 hrs by XTT assay relative to control; conditions: HepG2, 48 h, read-out: Activity; outline: as §1

Cc1ccc(NC(=S)NC(=O)c2nn(-c3ccccc3)c(-c3ccccc3)c2C(=O)c2ccccc2)cc1
viability at 10 µM [1]: 14.2%
viability at 100 µM [2]: 12.5%
viability at 100 µM [3]: 49.2%
viability at 10 µM [4]: 65.1%
viability at 10 µM [5]: 27.7%
viability at 10 µM [6]: 48.5%
viability at 100 µM [7]: 57.1%
viability at 10 µM [8]: 50.3%
viability at 100 µM [9]: 30%
viability at 10 µM [10]: 51.6%
viability at 100 µM [11]: 40.2%
viability at 100 µM [12]: 25.9%

Cc1ccccc1NC(=S)NC(=O)c1nn(-c2ccccc2)c(-c2ccccc2)c1C(=O)c1ccccc1
viability at 10 µM [1]: 51.2%
viability at 100 µM [2]: 76.6%
viability at 100 µM [3]: 29.1%
viability at 10 µM [4]: 63.2%
viability at 10 µM [5]: 22.8%
viability at 10 µM [6]: 45.6%
viability at 100 µM [7]: 55.3%
viability at 10 µM [8]: 100%
viability at 100 µM [9]: 100%
viability at 10 µM [10]: 33.3%
viability at 100 µM [11]: 41.3%
viability at 100 µM [12]: 20.8%

COc1ccc(NC(=S)NC(=O)c2nn(-c3ccccc3)c(-c3ccccc3)c2C(=O)c2ccccc2)cc1
viability at 10 µM [1]: 87.5%
viability at 100 µM [2]: 8.98%
viability at 100 µM [3]: 36.5%
viability at 10 µM [4]: 80.5%
viability at 10 µM [5]: 27.9%
viability at 10 µM [6]: 68.2%
viability at 100 µM [7]: 71.2%
viability at 10 µM [8]: 37.8%
viability at 100 µM [9]: 31.1%
viability at 10 µM [10]: 42%
viability at 100 µM [11]: 62.1%
viability at 100 µM [12]: 22.6%

O=C(NC(=S)Nc1ccc(F)cc1)c1nn(-c2ccccc2)c(-c2ccccc2)c1C(=O)c1ccccc1
viability at 10 µM [1]: 47.8%
viability at 100 µM [2]: 67.6%
viability at 100 µM [3]: 50.1%
viability at 10 µM [4]: 75.1%
viability at 10 µM [5]: 30.1%
viability at 10 µM [6]: 60.2%
viability at 100 µM [7]: 62.5%
viability at 10 µM [8]: 100%
viability at 100 µM [9]: 100%
viability at 10 µM [10]: 54.2%
viability at 100 µM [11]: 51.5%
viability at 100 µM [12]: 23.6%

O=C(NC(=S)Nc1ccc(Cl)cc1)c1nn(-c2ccccc2)c(-c2ccccc2)c1C(=O)c1ccccc1
viability at 10 µM [1]: 90%
viability at 100 µM [2]: 24.2%
viability at 100 µM [3]: 49.5%
viability at 10 µM [4]: 73.3%
viability at 10 µM [5]: 24.9%
viability at 10 µM [6]: 55.2%
viability at 100 µM [7]: 60.5%
viability at 10 µM [8]: 56.3%
viability at 100 µM [9]: 57.3%
viability at 10 µM [10]: 53.7%
viability at 100 µM [11]: 49.2%
viability at 100 µM [12]: 24.8%

O=C(NC(=S)Nc1ccc(Br)cc1)c1nn(-c2ccccc2)c(-c2ccccc2)c1C(=O)c1ccccc1
viability at 10 µM [1]: 87.5%
viability at 100 µM [2]: 40.1%
viability at 100 µM [3]: 55.2%
viability at 10 µM [4]: 78.1%
viability at 10 µM [5]: 27.8%
viability at 10 µM [6]: 62.5%
viability at 100 µM [7]: 65.2%
viability at 10 µM [8]: 100%
viability at 100 µM [9]: 78.1%
viability at 10 µM [10]: 51.5%
viability at 100 µM [11]: 50.1%
viability at 100 µM [12]: 27.2%

O=C(NC(=S)Nc1cccc2ccccc12)c1nn(-c2ccccc2)c(-c2ccccc2)c1C(=O)c1ccccc1
viability at 10 µM [1]: 14.5%
viability at 100 µM [2]: 8.24%
viability at 100 µM [3]: 78.7%
viability at 10 µM [4]: 82.2%
viability at 10 µM [5]: 51.2%
viability at 10 µM [6]: 75.5%
viability at 100 µM [7]: 74.2%
viability at 10 µM [8]: 46%
viability at 100 µM [9]: 36.4%
viability at 10 µM [10]: 85.5%
viability at 100 µM [11]: 70.6%
viability at 100 µM [12]: 49.9%

NC(=O)c1ccc(NC(=S)NC(=O)c2nn(-c3ccccc3)c(-c3ccccc3)c2C(=O)c2ccccc2)cc1
viability at 10 µM [1]: 66.3%
viability at 100 µM [2]: 39.2%
viability at 100 µM [3]: 38.1%
viability at 10 µM [4]: 100%
viability at 10 µM [5]: 27.3%
viability at 10 µM [6]: 95.2%
viability at 100 µM [7]: 100%
viability at 10 µM [8]: 100%
viability at 100 µM [9]: 100%
viability at 10 µM [10]: 44.2%
viability at 100 µM [11]: 96.6%
viability at 100 µM [12]: 22.9%

O=C(NC(=S)NCc1ccccc1)c1nn(-c2ccccc2)c(-c2ccccc2)c1C(=O)c1ccccc1
viability at 10 µM [1]: 23.1%
viability at 100 µM [2]: 17.9%
viability at 100 µM [3]: 49.2%
viability at 10 µM [4]: 75.2%
viability at 10 µM [5]: 40.6%
viability at 10 µM [6]: 65.5%
viability at 100 µM [7]: 64.2%
viability at 10 µM [8]: 34.7%
viability at 100 µM [9]: 36.6%
viability at 10 µM [10]: 56.4%
viability at 100 µM [11]: 55.9%
viability at 100 µM [12]: 39.8%

O=C(NC(=S)Nc1ncccn1)c1nn(-c2ccccc2)c(-c2ccccc2)c1C(=O)c1ccccc1
viability at 10 µM [1]: 28%
viability at 100 µM [2]: 23.4%
viability at 100 µM [3]: 44.3%
viability at 10 µM [4]: 88.5%
viability at 10 µM [5]: 31.2%
viability at 10 µM [6]: 81.4%
viability at 100 µM [7]: 80.4%
viability at 10 µM [8]: 100%
viability at 100 µM [9]: 86.2%
viability at 10 µM [10]: 51.1%
viability at 100 µM [11]: 75.5%
viability at 100 µM [12]: 28.8%

O=C(NC(=S)Nc1ccccc1)c1nn(-c2ccccc2)c(-c2ccccc2)c1C(=O)c1ccccc1
viability at 10 µM [1]: 67.6%
viability at 100 µM [2]: 6%
viability at 100 µM [3]: 38.2%
viability at 10 µM [4]: 75.5%
viability at 10 µM [5]: 23.7%
viability at 10 µM [6]: 55.4%
viability at 100 µM [7]: 71.3%
viability at 10 µM [8]: 30%
viability at 100 µM [9]: 23.3%
viability at 10 µM [10]: 42.1%
viability at 100 µM [11]: 60.6%
viability at 100 µM [12]: 21.8%
